Common to all, as to assay type: functional
Assay [1] has as its target T1, Estrogen receptor (Mus musculus) (UniProt O08537+P19785). As to the kind of experiment: Estrogenic effect in uterotrophic assay in mice at 1 nM/animal dose. In short, it runs like this: (§1)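 Immature female NMRI mice (20 days old, 10–12 g, six per group) given test compound sc once daily for three consecutive days in poly(ethylene glycol) 400/H2O (1.8% NaCl) 1:1. Uteri excised 24 h after last injection, fixed in Bouin's solution, dried, weighed. Effect = uterus dry weight (mg)/body weight (g) × 100, expressed relative to vehicle and estrone standard (0.4 μg) as % estrogenic effect.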

Assay [2] has as its target T1, Estrogen receptor (Mus musculus). Description: Estrogenic effect in uterotrophic assay in mice at 100 nM/animal dose. In short, it runs like this: as §1
Assay [3] has the same target. Description: Estrogenic effect in uterotrophic assay in mice at 10 nM/animal dose. In short, it runs like this: as §1
The target is the same in assay [4]. Description: Estrogenic effect in uterotrophic assay in mice at 0.1 nM/animal dose. The method, boiled down:
as §1

The target is the same in assay [5]. Description: Estrogenic effect in uterotrophic assay in mice at 1000 nM/animal dose. In short, it runs like this:
as §1

The structures appear in SMILES notation.

T1 sequence (O08537 whole entry, looked up): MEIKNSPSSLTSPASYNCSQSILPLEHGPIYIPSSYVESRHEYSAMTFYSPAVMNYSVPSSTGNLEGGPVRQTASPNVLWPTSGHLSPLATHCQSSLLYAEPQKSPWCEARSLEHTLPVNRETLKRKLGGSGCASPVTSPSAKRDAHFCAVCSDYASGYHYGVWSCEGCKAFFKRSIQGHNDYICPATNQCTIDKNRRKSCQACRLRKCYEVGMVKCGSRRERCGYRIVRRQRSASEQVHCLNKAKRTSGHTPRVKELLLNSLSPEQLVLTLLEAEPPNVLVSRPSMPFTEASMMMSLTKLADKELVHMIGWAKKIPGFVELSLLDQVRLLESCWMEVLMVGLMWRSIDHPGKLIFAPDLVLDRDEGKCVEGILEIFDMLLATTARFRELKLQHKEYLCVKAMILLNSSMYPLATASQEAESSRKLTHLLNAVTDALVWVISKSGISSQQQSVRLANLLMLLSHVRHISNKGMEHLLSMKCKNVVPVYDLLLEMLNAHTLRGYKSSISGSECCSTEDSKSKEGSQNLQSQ
T1 sequence (P19785 whole entry, looked up): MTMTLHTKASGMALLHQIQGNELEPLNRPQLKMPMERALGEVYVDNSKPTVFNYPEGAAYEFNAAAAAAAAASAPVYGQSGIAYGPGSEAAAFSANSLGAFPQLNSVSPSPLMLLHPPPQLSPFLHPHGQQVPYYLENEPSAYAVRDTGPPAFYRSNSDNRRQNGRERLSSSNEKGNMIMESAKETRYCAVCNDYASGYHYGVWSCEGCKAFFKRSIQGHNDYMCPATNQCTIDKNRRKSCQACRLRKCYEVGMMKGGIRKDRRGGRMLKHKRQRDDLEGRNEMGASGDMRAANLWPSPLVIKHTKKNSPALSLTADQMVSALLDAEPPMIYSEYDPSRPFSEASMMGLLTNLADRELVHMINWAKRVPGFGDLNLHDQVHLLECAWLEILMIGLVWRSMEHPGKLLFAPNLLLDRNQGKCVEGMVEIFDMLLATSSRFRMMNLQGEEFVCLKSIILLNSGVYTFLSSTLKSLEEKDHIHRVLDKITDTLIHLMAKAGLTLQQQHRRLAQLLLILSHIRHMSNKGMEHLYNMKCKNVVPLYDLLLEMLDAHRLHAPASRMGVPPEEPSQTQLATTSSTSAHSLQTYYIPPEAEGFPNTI

For `CNC(CCC(NC)c1c(Cl)cc(O)cc1Cl)c1c(Cl)cc(O)cc1Cl` (stereo in doubt), the Estrogenic effect in assay [1] came out at 47%; in assay [2], 127%; in assay [3] it was 139%; in assay [4], 0%; in assay [5], 47%.

`CNC(CCC(NC)c1c(Cl)cc(O)cc1Cl)c1c(Cl)cc(O)cc1Cl` (racemic): the Estrogenic effect was determined as 0% in assay [1]; 12% in assay [2]; 3% in assay [3]; 0% in assay [4]; 72% in assay [5].

On to `CCNC(CCC(N)c1c(Cl)cc(O)cc1Cl)c1c(Cl)cc(O)cc1Cl` (stereo unspecified), for which the Estrogenic effect in assay [1] is 93%; in assay [2], 156%; in assay [3], 140%; in assay [4], 22%.

As to `NC(CCC(N)c1c(Cl)cc(O)cc1Cl)c1c(Cl)cc(O)cc1Cl` (stereo in doubt), the Estrogenic effect in assay [1] stood at 38%; in assay [2], 100%; in assay [3] it was 135%; in assay [4], 0%.

For the molecule `CCNC(CCC(NCC)c1c(Cl)cc(O)cc1Cl)c1c(Cl)cc(O)cc1Cl` (stereo in doubt), the Estrogenic effect was found to be 125% in assay [1], 128% in assay [2], 140% in assay [3] and 61% in assay [4].

For the molecule `NC(CCC(N)c1c(Cl)cc(O)cc1Cl)c1c(Cl)cc(O)cc1Cl` (racemic), the Estrogenic effect in assay [1] came to 0%; in assay [2] it was 10%; in assay [3] it was 13%; in assay [4], 0%; in assay [5] it was 21%.

On to `CCNC(CCC(NCC)c1c(Cl)cc(O)cc1Cl)c1c(Cl)cc(O)cc1Cl` (racemic), for which the Estrogenic effect in assay [1] turned out to be 0%; in assay [2] it was 142%; in assay [3], 78%; in assay [4], 0%.

Source of the values: ChEMBL document CHEMBL1128391, “Investigation of the configurational and conformational influences on the hormonal activity of 1,2-bis(2,6-dichloro-4-hydroxyphenyl)ethylenediamines and of their platinum(II) complexes. 1. Synthesis, estradiol receptor affinity, and estrogenic activity of diastereomeric [N-alkyl- and …” (J Med Chem, 1995).
